In ChEMBL document CHEMBL1165977, “Novel analogues of Istaroxime, a potent inhibitor of Na(+),K(+)-ATPase: Synthesis, structure-activity relationship and 3D-quantitative structure-activity relationship of derivatives at position 6 on the androstane scaffold” (Bioorg Med Chem, 2010):

How the values were obtained:
[1] = Therapeutic index, ratio of lethal dose to ED80 for inotropic activity in guinea pig; type: organism-based, Cavia porcellus; details: in vivo
Summary of the method: (§1)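 Anesthetized guinea pigs with a jugular vein cannula and an intubated trachea for spontaneous respiration. After stabilization, drug was infused iv at 0.16 mL/min until death or for up to 90 min. Vehicle was DMSO diluted in physiological solution to 1% DMSO final. Read-out was +dP/dt_max. ED80 (dose raising +dP/dt_max by 80%) came from the dose–response, and the doses giving maximum inotropy and death were recorded, giving the lethal dose/ED80 ratio.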

Cavia porcellus [2] = species: Cavia porcellus; experiment: Positive inotropic activity in electrically driven guinea pig atria assessed as maximal concentration required to increase in […]; type: functional
[3] = Inhibition of dog kidney Na+K+-ATPase assessed as hydrolysis of [32P]ATP; design: species or system Canis lupus familiaris
Summary of the method: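 Dog kidney Na+,K+-ATPase, isolated and purified by the Jørgensen method. Enzyme activity was read as % hydrolysis of 32P-ATP with versus without test compound. IC50 was obtained by nonlinear least-squares curve fitting, as the mean of two or three experiments.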

Cavia porcellus [4] = experiment: Toxicity in guinea pig assessed as death at 0.16 ml/min, iv up to 90 mins; type: organism-based; details: in vivo, 1.5 h; summary of the method: as §1
Cavia porcellus [5] = experiment: Positive inotropic activity in iv dosed guinea pig atria assessed as concentration required to increase in […]; type: functional
Cavia porcellus [6] = experiment: Positive inotropic activity in guinea pig atria assessed as increase in […] at 0.16 ml/min, iv; type: functional

## C[C@H]1O[C@@H](O[C@H]2[C@@H](O)C[C@H](O[C@H]3[C@@H](O)C[C@H](O[C@H]4CC[C@@]5(C)[C@H](CC[C@@H]6[C@@H]5C[C@@H](O)[C@]5(C)[C@@H](C7=CC(=O)OC7)CC[C@]65O)C4)O[C@@H]3C)O[C@@H]2C)C[C@H](O)[C@@H]1O [DIGOXIN]
[1]
  selectivity ratio: 3.2
Cavia porcellus [2]
  Activity: 0.97 µM/g
[3]
  IC50: 310 nM
Cavia porcellus [4]
  Activity: Toxic
Cavia porcellus [5]
  ED80: 0.41 µM/g

## CNCCCO/N=C1\CC[C@@]2(C)[C@H](C1)[C@@H](NC=O)C[C@@H]1[C@@H]2CC[C@]2(C)C(=O)CC[C@@H]12.Cl
Cavia porcellus [6]
  Emax: 177%
[1]
  selectivity ratio: 47
Cavia porcellus [2]
  Activity: 2.8 µM/g
[3]
  IC50: 1100 nM
Cavia porcellus [5]
  ED80: 0.93 µM/g

## C[C@]12CC/C(=N\OCCN)C[C@@H]1/C(=N/O)C[C@@H]1[C@@H]2CC[C@]2(C)C(=O)CC[C@@H]12.Cl
Cavia porcellus [6]
  Emax: 180%
[1]
  selectivity ratio: 11
Cavia porcellus [2]
  Activity: 4.3 µM/g
[3]
  IC50: 24 nM
Cavia porcellus [5]
  ED80: 0.84 µM/g

## CNCCCO/N=C1\CC[C@@]2(C)[C@H](C1)[C@@H](CO)C[C@@H]1[C@@H]2CC[C@]2(C)C(=O)CC[C@@H]12.Cl
Cavia porcellus [6]
  Emax: 263%
[1]
  selectivity ratio: 28
Cavia porcellus [2]
  Activity: 9 µM/g
[3]
  IC50: 690 nM
Cavia porcellus [5]
  ED80: 1.5 µM/g

## CO[C@H]1C[C@@H]2[C@H](CC[C@]3(C)C(=O)CC[C@@H]23)[C@@]2(C)CC/C(=N\OCCN)C[C@H]12.Cl
Cavia porcellus [6]
  Emax: 167%
[1]
  selectivity ratio: 9
Cavia porcellus [2]
  Activity: 18 µM/g
[3]
  IC50: 710 nM
Cavia porcellus [5]
  ED80: 4.3 µM/g

## C[C@]12CC/C(=N\O[C@@H]3CCNC3)C[C@@H]1[C@@H](NC=O)C[C@@H]1[C@@H]2CC[C@]2(C)C(=O)CC[C@@H]12.Cl
Cavia porcellus [6]
  Emax: 142%
[1]
  selectivity ratio: 11
Cavia porcellus [2]
  Activity: 6 µM/g
[3]
  IC50: 41 nM
Cavia porcellus [5]
  ED80: 1.6 µM/g

## C[C@]12CC/C(=N\OCCN)C[C@@H]1[C@@H](O[N+](=O)[O-])C[C@@H]1[C@@H]2CC[C@]2(C)C(=O)CC[C@@H]12.O=C(O)/C=C/C(=O)O
Cavia porcellus [6]
  Emax: 172%
[1]
  selectivity ratio: 8
Cavia porcellus [2]
  Activity: 9.8 µM/g
[3]
  IC50: 330 nM
Cavia porcellus [5]
  ED80: 3.6 µM/g

## C[C@]12CC/C(=N\OCCN)C[C@@H]1[C@@H](NC=O)C[C@@H]1[C@@H]2CC[C@]2(C)C(=O)CC[C@@H]12.O=C(O)/C=C/C(=O)O
Cavia porcellus [6]
  Emax: 174%
[1]
  selectivity ratio: 33
Cavia porcellus [2]
  Activity: 27 µM/g
[3]
  IC50: 160 nM
Cavia porcellus [5]
  ED80: 2 µM/g

## C[C@]12CC/C(=N\O[C@@H]3CCNC3)C[C@@H]1[C@@H](CCO)C[C@@H]1[C@@H]2CC[C@]2(C)C(=O)CC[C@@H]12.Cl
Cavia porcellus [6]
  Emax: 183%
Cavia porcellus [2]
  Activity: 5.1 µM/g
[3]
  IC50: 58 nM
Cavia porcellus [4]
  Activity: Non-toxic
Cavia porcellus [5]
  ED80: 1.9 µM/g

## C[C@]12CC/C(=N\O[C@@H]3CCNC3)C[C@@H]1[C@@H](C(N)=O)C[C@@H]1[C@@H]2CC[C@]2(C)C(=O)CC[C@@H]12.Cl
Cavia porcellus [6]
  Emax: 109%
Cavia porcellus [2]
  Activity: 8.8 µM/g
[3]
  IC50: 140 nM
Cavia porcellus [4]
  Activity: Non-toxic
Cavia porcellus [5]
  ED80: 2.2 µM/g

## CNCCCO/N=C1\CC[C@@]2(C)[C@H](C1)/C(=N/O)C[C@@H]1[C@@H]2CC[C@]2(C)C(=O)CC[C@@H]12.Cl
Cavia porcellus [6]
  Emax: 158%
Cavia porcellus [2]
  Activity: 15 µM/g
[3]
  IC50: 200 nM
Cavia porcellus [4]
  Activity: Non-toxic
Cavia porcellus [5]
  ED80: 7.1 µM/g

## C[C@]12CC/C(=N\O[C@@H]3CCNC3)C[C@@H]1/C(=N/O)C[C@@H]1[C@@H]2CC[C@]2(C)C(=O)CC[C@@H]12.Cl
Cavia porcellus [6]
  Emax: 144%
Cavia porcellus [2]
  Activity: 4.3 µM/g
[3]
  IC50: 16 nM
Cavia porcellus [4]
  Activity: Non-toxic
Cavia porcellus [5]
  ED80: 1.5 µM/g

## C[C@]12CC/C(=N\OCCN)C[C@@H]1[C@@H](CCO)C[C@@H]1[C@@H]2CC[C@]2(C)C(=O)CC[C@@H]12.Cl
Cavia porcellus [6]
  Emax: 238%
[1]
  selectivity ratio: 23
Cavia porcellus [2]
  Activity: 17 µM/g
[3]
  IC50: 320 nM
Cavia porcellus [5]
  ED80: 2.5 µM/g
